Consider two compounds from ChEMBL document CHEMBL3603779, “Identification and Optimization of Benzimidazole Sulfonamides as Orally Bioavailable Sphingosine 1-Phosphate Receptor 1 Antagonists with in Vivo Activity” (J Med Chem, 2015).

In general, IC50 refers to the concentration needed to halve the response being measured. As usually defined, the fraction unbound is free concentration divided by total concentration. Higher therefore signals much free substance. The term logD denotes lipophilicity at a set pH, counting ionised and neutral species. Usually clearance stands for a measure of how efficiently the substance is removed, as volume per time. A higher clearance goes with a high capacity for elimination. The term bioavailability denotes the share of a dose that reaches the circulation, judged against a reference dose that is usually intravenous. A high value points to much systemic uptake. In general, EC50 refers to the concentration at which the effect is half-maximal. As a reminder, the thermodynamic solubility is solubility found after equilibrating the solid with the medium. The Cmax is the maximum level reached in the sampled fluid or tissue.

Data set [1] concerns the target T1, Cytochrome P450 3A4 (Homo sapiens, UniProt P08684). In words: Inhibition of CYP3A4 in human liver microsomes incubated for 5 mins in presence of NADPH and specific substrates by LC/MS/MS method. It is filed as ADME.
The nature of data set [2]: Unbound fraction in dog plasma at 10 uM by LCMS/MS detection based equilibrium dialysis method. It is filed as ADME, cell-free, Canis lupus familiaris. On the technique in general: Equilibrium dialysis compares concentrations on both sides of a semipermeable membrane.
Data set [3] concerns the target T2, Cytochrome P450 3A5 (Homo sapiens, UniProt P20815). Description: Inhibition of CYP3A5 in human liver microsomes incubated for 5 mins in presence of NADPH and specific substrates by LC/MS/MS method. Format: ADME. On the technique in general: Liver microsomes are vesicles of endoplasmic reticulum, rich in cytochrome P450 enzymes.
A short description of data set [4]: Intrinsic clearance in dog hepatocytes assessed per 10^6 cells at 1 uM after 0.5 to 120 mins by LCMS/MS method. The note with it: read-out: CLH. Format: ADME, cell-based, Canis lupus familiaris, Hepatocyte.
Another data set concerns the target Cytochrome P450 2C9 (Homo sapiens, UniProt P11712). Description: Inhibition of CYP2C9 in human liver microsomes incubated for 5 mins in presence of NADPH and specific substrates by LC/MS/MS method. Format: ADME.
Data set [5] is described as follows: Lipophilicity, log D of the compound at pH 7.4. Format: physicochemical. Particulars: buffer.
Data set [6] is described as follows: Clearance in beagle dog at 2.5 mg/kg, iv by LCMS/MS method. It is filed as ADME, organism-based, Canis lupus familiaris. The note with it: in vivo.
The nature of data set [7]: Oral bioavailability in Han Wistar rat at 10 mg/kg by LCMS/MS method. It is filed as ADME, organism-based. The note with it: in vivo.
The next data set concerns Mus musculus. In words: Inhibition of FGF-S1P-stimulated angiogenesis in 129s1/SvImJ mouse assessed as reduction in hemoglobin level at 10 mg/kg, po administered once-daily for 4 days by spectrophotometry based matrigel plug angiogenesis assay. Format: functional, organism-based. In short, it runs like this: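 Matrigel (0.5 mL) with 2 µg/mL β-FGF and 1 µM S1P injected subcutaneously in the ventral region of female 129s1/SvImJ mice. Oral dosing at 10 mg/kg once daily on days 5-8 post-implant (5 per cohort); vehicle 0.5% HPMC, 0.1% Tween 80. Controls also include Matrigel without factors. Hemoglobin per gram of plug gel quantified.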

The target of data set [8] is Sphingosine 1-phosphate receptor 1 (Homo sapiens, UniProt P21453). In words: Antagonist activity against human S1P1 receptor expressed in human U2OS cells co-expressing GFP assessed as inhibition of S1P-induced receptor translocation. Format: cell-based. In short, it runs like this:
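Cellular S1P1 translocation (internalization) assay with antagonist; EC50 reported as mean of at least three separate determinations ± standard deviation.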

Data set [9] deals with T3, Nuclear receptor subfamily 1 group I member 2 (Homo sapiens, UniProt O75469).
T3 sequence (O75469 whole entry): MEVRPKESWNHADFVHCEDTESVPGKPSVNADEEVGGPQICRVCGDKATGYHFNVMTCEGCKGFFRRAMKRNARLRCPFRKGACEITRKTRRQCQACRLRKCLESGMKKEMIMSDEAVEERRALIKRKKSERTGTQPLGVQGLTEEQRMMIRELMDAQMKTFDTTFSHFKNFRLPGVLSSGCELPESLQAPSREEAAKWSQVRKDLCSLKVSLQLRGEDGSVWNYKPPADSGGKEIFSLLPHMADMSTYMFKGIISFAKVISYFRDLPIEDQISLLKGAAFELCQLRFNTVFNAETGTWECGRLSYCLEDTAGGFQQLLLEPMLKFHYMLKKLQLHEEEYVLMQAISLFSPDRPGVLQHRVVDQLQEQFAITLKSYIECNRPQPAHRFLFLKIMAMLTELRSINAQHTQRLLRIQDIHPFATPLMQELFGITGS
In words: Activation of human PXR expressed in human HepG2 cells co-expressing CYP3A4 assessed as CYP3A4 activation at 10 uM by luciferase reporter gene assay relative to rifampicin. It is filed as ADME, cell-based. Particulars: hepg2, 10 µM. An outline of the steps:
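Single-concentration PXR reporter gene screen, compound at 10 μM; activation expressed as a percentage of the response to rifampicin, also at 10 μM.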
(Reporter assays use an easily measured gene product as a stand-in for the process of interest.)

The target in another data set is Cytochrome P450 2C19 (Homo sapiens, UniProt P33261). In words: Inhibition of CYP2C19 in human liver microsomes incubated for 5 mins in presence of NADPH and specific substrates by LC/MS/MS method. It is filed as ADME.
In data set [10] the target is T2, Cytochrome P450 3A5. In words: Induction of CYP3A5 activation in human hepatocytes at 10 uM incubated for 48 hrs using testosterone substrate relative to rifampicin. It is filed as ADME, cell-based, Hepatocyte. In short, it runs like this:
(§1)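 Human hepatocyte CYP3A induction, testosterone probe with 6-β-hydroxytestosterone as marker; activity expressed as % of the rifampicin response; hepatocytes from two donors tested.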

For another data set, the target named is T4, Cytochrome P450 1A2 (Homo sapiens, UniProt P05177).
T4 sequence (P05177 whole entry): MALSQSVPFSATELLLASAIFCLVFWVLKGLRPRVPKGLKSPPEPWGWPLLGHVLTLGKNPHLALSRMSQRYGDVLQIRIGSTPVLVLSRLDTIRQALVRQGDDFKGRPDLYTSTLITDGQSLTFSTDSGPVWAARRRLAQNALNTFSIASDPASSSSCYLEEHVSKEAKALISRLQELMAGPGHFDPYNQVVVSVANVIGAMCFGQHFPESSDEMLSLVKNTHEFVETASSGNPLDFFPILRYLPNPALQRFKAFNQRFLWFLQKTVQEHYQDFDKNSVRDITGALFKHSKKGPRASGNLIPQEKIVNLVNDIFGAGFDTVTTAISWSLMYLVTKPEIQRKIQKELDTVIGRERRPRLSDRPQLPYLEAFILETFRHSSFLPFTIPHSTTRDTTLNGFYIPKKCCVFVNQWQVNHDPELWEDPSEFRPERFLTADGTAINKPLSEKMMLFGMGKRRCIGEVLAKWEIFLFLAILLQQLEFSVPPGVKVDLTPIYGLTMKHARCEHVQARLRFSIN
In words: Inhibition of CYP1A2 in human liver microsomes incubated for 5 mins in presence of NADPH and specific substrates by LC/MS/MS method. Format: ADME.

Data set [11] is described as follows: Unbound fraction in human plasma at 10 uM by LCMS/MS detection based equilibrium dialysis method. Format: ADME, cell-free.
Data set [12] can be described thus: Intrinsic clearance in rat hepatocytes assessed per 10^6 cells at 1 uM after 0.5 to 120 mins by LCMS/MS method. Format: ADME, cell-based, Hepatocyte. The note with it: read-out: CLH.
Data set [13] in a line: Unbound fraction in mouse plasma at 10 uM by LCMS/MS detection based equilibrium dialysis method. It is filed as ADME, cell-free.
Data set [14] can be described thus: Unbound fraction in rat plasma at 10 uM by LCMS/MS detection based equilibrium dialysis method. Format: ADME, cell-free.
Data set [15] can be described thus: Aqueous equilibrium solubility in pH 7.4 phosphate buffer incubated for 24 hrs by HPLC-UV and MS method. Format: physicochemical.
A further data set deals with Cytochrome P450 2D6 (Homo sapiens, UniProt P10635). In words: Inhibition of CYP2D6 in human liver microsomes incubated for 5 mins in presence of NADPH and specific substrates by LC/MS/MS method. It is filed as ADME.
Data set [16] is described as follows: Intrinsic clearance in human hepatocytes assessed per 10^6 cells at 1 uM after 0.5 to 120 mins by LCMS/MS method. It is filed as ADME, cell-based, Hepatocyte. The note with it: read-out: CLH.
Data set [17] is described as follows: Volume of distribution at steady state in Han Wistar rat at 3 mg/kg, iv by LCMS/MS method. Format: ADME, organism-based. Particulars: in vivo, read-out: Vdss.
Data set [18] in a line: Intrinsic clearance in mouse hepatocytes assessed per 10^6 cells at 1 uM after 0.5 to 120 mins by LCMS/MS method. Format: ADME, cell-based, Hepatocyte. The note with it: read-out: CLH.
Data set [19] deals with T1, Cytochrome P450 3A4. In words: Induction of CYP3A4 activation in human hepatocytes at 10 uM incubated for 48 hrs using testosterone substrate relative to rifampicin. Format: ADME, cell-based, Hepatocyte. An outline of the steps: as §1
Data set [20] can be described thus: Cmax in Han Wistar rat at 10 mg/kg, po by LCMS/MS method. Format: ADME, organism-based. The note with it: in vivo. Also on record: dose 10 mg/kg, route oral.

Values after ≈ are worked out from the molar mass of the structure shown. Active and inactive are the calls of the source. The rule behind the calls is not given here.

T2 sequence (P20815 whole entry): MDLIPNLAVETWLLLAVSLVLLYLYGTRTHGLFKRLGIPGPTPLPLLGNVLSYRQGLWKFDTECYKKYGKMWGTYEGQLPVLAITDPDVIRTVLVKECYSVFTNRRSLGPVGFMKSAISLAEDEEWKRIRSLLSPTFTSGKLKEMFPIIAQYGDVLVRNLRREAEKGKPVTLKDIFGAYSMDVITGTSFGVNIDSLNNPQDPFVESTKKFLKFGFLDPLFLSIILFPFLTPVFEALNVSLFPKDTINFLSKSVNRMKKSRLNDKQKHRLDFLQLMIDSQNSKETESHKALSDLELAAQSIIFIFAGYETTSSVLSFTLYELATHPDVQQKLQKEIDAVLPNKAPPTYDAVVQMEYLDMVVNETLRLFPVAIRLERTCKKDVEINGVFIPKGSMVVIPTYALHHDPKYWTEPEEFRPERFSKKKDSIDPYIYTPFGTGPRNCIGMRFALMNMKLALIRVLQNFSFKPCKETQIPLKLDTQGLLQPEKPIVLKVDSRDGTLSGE
T1 sequence (P08684 whole entry): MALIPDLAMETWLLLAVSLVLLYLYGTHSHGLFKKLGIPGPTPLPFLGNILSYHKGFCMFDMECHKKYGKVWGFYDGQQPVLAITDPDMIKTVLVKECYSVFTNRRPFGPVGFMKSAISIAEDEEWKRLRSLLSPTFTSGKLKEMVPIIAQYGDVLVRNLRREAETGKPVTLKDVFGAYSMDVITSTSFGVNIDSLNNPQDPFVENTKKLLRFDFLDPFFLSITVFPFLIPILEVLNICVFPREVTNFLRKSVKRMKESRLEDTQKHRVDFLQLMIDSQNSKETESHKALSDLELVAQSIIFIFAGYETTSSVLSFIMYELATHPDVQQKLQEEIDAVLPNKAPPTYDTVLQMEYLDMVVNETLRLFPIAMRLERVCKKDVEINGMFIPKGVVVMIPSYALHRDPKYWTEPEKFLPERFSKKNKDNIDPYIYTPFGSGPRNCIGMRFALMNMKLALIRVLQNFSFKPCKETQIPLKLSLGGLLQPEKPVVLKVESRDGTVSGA
Sequence of Cytochrome P450 2C9 (P11712 whole entry): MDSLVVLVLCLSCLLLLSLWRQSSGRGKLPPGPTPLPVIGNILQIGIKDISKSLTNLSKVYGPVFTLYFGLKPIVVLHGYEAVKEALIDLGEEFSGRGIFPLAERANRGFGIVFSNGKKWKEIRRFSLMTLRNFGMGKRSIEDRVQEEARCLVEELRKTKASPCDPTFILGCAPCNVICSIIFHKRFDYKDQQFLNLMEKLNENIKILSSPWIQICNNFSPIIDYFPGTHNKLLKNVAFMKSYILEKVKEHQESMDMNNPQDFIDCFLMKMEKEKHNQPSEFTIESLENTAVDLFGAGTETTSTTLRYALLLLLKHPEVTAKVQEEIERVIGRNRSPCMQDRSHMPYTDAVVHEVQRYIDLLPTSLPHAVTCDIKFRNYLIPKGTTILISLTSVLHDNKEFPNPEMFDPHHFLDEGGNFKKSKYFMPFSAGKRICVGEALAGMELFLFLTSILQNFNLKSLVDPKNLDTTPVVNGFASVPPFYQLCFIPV
Sequence of Cytochrome P450 2D6 (P10635 whole entry): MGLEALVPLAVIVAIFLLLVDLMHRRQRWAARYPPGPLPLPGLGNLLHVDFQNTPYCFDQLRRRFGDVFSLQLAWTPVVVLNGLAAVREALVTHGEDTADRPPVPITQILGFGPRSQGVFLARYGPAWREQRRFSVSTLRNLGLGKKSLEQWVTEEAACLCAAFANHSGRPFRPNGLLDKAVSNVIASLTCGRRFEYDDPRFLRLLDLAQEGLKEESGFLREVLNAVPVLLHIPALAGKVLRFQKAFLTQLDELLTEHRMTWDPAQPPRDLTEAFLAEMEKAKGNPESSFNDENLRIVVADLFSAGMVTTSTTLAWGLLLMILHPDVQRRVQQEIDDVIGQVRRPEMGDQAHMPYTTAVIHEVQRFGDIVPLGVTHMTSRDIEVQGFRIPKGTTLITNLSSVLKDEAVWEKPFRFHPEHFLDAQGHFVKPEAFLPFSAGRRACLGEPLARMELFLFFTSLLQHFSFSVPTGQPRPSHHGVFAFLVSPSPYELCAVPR
Sequence of Sphingosine 1-phosphate receptor 1 (P21453 whole entry): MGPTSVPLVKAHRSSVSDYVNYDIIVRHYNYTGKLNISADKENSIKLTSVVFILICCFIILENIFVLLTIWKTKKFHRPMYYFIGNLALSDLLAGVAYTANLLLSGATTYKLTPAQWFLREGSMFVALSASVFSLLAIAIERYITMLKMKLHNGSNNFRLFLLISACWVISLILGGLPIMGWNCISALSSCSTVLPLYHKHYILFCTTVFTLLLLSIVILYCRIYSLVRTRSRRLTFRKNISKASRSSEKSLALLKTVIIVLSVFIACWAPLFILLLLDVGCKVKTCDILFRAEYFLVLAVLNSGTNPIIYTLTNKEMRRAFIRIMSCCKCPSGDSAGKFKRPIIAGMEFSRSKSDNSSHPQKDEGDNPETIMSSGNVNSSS
Sequence of Cytochrome P450 2C19 (P33261 whole entry): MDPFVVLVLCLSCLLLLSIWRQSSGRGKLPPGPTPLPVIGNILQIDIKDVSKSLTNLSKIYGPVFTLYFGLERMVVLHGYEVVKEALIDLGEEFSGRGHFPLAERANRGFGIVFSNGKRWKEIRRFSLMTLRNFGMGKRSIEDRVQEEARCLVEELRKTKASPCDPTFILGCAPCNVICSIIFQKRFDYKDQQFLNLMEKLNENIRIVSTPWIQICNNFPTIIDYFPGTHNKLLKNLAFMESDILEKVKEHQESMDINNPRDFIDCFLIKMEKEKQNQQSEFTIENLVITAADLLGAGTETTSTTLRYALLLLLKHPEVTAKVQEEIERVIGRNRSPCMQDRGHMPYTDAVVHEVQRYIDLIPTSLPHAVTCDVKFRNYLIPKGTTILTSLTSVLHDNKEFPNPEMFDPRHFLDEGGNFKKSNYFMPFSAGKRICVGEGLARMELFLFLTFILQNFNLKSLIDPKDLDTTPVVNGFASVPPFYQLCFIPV

With `CCn1c([C@@H](C)NS(=O)(=O)c2ccc(C#N)nc2)nc2cnc(C(F)(F)F)cc21`, the IC50 at Cytochrome P450 3A4 [1], at Cytochrome P450 3A5 [3], on Cytochrome P450 2C9, at Cytochrome P450 2C19, at Cytochrome P450 1A2 and at Cytochrome P450 2D6 was above 20 µM each time. Further, the fraction unbound at 10 µM stood at 0.36 in data set [2], 0.24 in [11], 0.53 in data set [13] and 0.32 in [14]. Further, the hepatocyte CLint at 1 µM came out at 2.4 µL/min/1e6 cells in data set [4], 2.1 µL/min/1e6 cells in [12], 1.2 µL/min/1e6 cells in data set [16] and 0.3 µL/min/1e6 cells in data set [18]. In data set [5], this compound registered a logD of 1.3. The same compound came in with a clearance in data set [6] of 2 mL/min/kg. The bioavailability in data set [7] turned out to be 87%. The inhibition result in the data set on Mus musculus was “Active”. Further, in data set [8], the concentration giving a half-maximal response (EC50) turned out to be 0.007 µM. Besides, the Activity is 15% in data set [9], below 40% at Cytochrome P450 3A5 [10] and below 40% at Cytochrome P450 3A4 [19]. The compound also yielded a solubility (thermodynamic) at 24 h in data set [15] of 765 µM (≈ 325 µg/mL). Also, in data set [17], the Vd stood at 1.2 L/kg. Also, the Cmax in data set [20] was found to be 13.3 µM.

For `CCn1c([C@@H](C)NS(=O)(=O)c2ccc(C#N)nc2)nc2cnc(C3CC3)cc21`, the IC50 at Cytochrome P450 3A4 [1], at Cytochrome P450 3A5 [3], on Cytochrome P450 2C9, on Cytochrome P450 2C19, on Cytochrome P450 1A2 and on Cytochrome P450 2D6 was above 20 µM in each case. For the same compound, the fraction unbound at 10 µM in [2] turned out to be 0.5; in data set [11], 0.19; in data set [13] it was 0.41; in data set [14], 0.18. Further, the hepatocyte CLint at 1 µM in data set [4] was determined as 1.7 µL/min/1e6 cells; in data set [12], 3.9 µL/min/1e6 cells; in data set [16], 0.2 µL/min/1e6 cells; in data set [18], 2.5 µL/min/1e6 cells. Further, the logD in data set [5] came to 1.6. The bioavailability in [7] was found to be 93%. The inhibition entry in the data set with Mus musculus was “Active”. Further, in data set [8], the EC50 was determined as 0.004 µM. In addition, the Activity in [9] is 20%; on Cytochrome P450 3A5 [10], below 40%; on Cytochrome P450 3A4 [19], below 40%. Besides, the thermodynamic solubility at 24 h in [15] was above 1000 µM. Further, the maximum concentration (Cmax) in [20] was 21.7 µM.
